Data: ChEMBL document CHEMBL3739379, “Anti-Candida activity and cytotoxicity of a large library of new N-substituted-1,3-thiazolidin-4-one derivatives” (Eur J Med Chem, 2016)
≈ marks a conversion by molar mass, not a printed value.

Columns and labels:
Type in all cases: functional
[1] = tested on: Staphylococcus haemolyticus; experiment: Antibacterial activity against Staphylococcus haemolyticus after 18 to 22 hrs by broth microdilution method
How it was run: (§1)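 Broth microdilution per NCCLS in Mueller-Hinton II broth; isolates subcultured for purity. Compounds dissolved in DMSO, serial dilutions 256 to 0.5 µg/mL; inoculum 10^5/mL. Controls: organism without compound, medium only. Incubation 18 to 22 h at 35 °C. MIC is the lowest concentration giving complete growth inhibition, read by unaided eye.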

[2] = tested on: Staphylococcus warneri; experiment: Antibacterial activity against Staphylococcus warneri after 18 to 22 hrs by broth microdilution method; how it was run: as §1
[3] = tested on: Escherichia coli; experiment: Antibacterial activity against Escherichia coli at after 18 to 22 hrs by broth microdilution method; how it was run: as §1
[4] = tested on: Klebsiella oxytoca; experiment: Antibacterial activity against Klebsiella oxytoca after 18 to 22 hrs by broth microdilution method; how it was run: as §1
[5] = tested on: Enterobacter sp.; experiment: Antibacterial activity against Enterobacter sp. after 18 to 22 hrs by broth microdilution method; how it was run: as §1
[6] = tested on: Pichia kudriavzevii; experiment: Antifungal activity against Candida krusei clinical isolate after 24 hrs by sabouraud dextrose broth based microdilution method
How it was run: (§2)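 Clinical isolates identified by conventional methods and subcultured for purity. Broth microdilution per NCCLS in Sabouraud dextrose broth; compounds dissolved in DMSO and serially diluted; inoculum 10^3/mL. Controls: fungi without compound, medium only. Incubated 24 h at 37 °C. MIC is the lowest concentration with complete growth inhibition by unaided eye. Values are geometric means over isolates per species.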

[7] = tested on: [Candida] sake; experiment: Antifungal activity against Candida sake clinical isolate after 24 hrs by sabouraud dextrose broth based microdilution method; conditions: Fermentozyma sake; how it was run: as §2
[8] = tested on: Candida tropicalis; experiment: Antifungal activity against Candida tropicalis clinical isolate after 24 hrs by sabouraud dextrose broth based microdilution method; how it was run: as §2
[9] = tested on: Staphylococcus aureus; experiment: Antibacterial activity against Staphylococcus aureus after 18 to 22 hrs by broth microdilution method; how it was run: as §1
[10] = tested on: Candida parapsilosis; experiment: Antifungal activity against Candida parapsilosis clinical isolate after 24 hrs by sabouraud dextrose broth based microdilution method; conditions: Lodderomyces parapsilosis; how it was run: as §2
[11] = tested on: Enterococcus faecalis; experiment: Antibacterial activity against […] faecalis after 18 to 22 hrs by broth microdilution method; how it was run: as §1
[12] = tested on: Candida albicans; experiment: Antifungal activity against Candida albicans clinical isolate after 24 hrs by sabouraud dextrose broth based microdilution method; how it was run: as §2
[13] = tested on: Nakaseomyces glabratus; experiment: Antifungal activity against Candida glabrata clinical isolate after 24 hrs by sabouraud dextrose broth based microdilution method; how it was run: as §2
[14] = tested on: Proteus mirabilis; experiment: Antibacterial activity against Proteus mirabilis after 18 to 22 hrs by broth microdilution method; how it was run: as §1

MIC [2] [µg/mL] | MIC [3] [µg/mL] | MIC [4] [µg/mL] | MIC [5] [µg/mL] | MIC [6] [µg/mL] | MIC [7] [µg/mL] | MIC [8] [µg/mL] | MIC [9] [µg/mL] | MIC [10] [µg/mL] | MIC [11] [µg/mL] | MIC [12] [µg/mL] | MIC [13] [µg/mL] | MIC [14] [µg/mL] | Structure (SMILES) | MIC [1] [µg/mL]
> 256 | > 256 | > 256 | > 256 | 16 (≈ 40.2 µM) | 16 (≈ 40.2 µM) | 256 (≈ 642 µM) | > 256 | 16 (≈ 40.2 µM) | > 256 | 256 (≈ 642 µM) | 16 (≈ 40.2 µM) | > 256 | C/C(=N\N=C1/SCC(=O)N1CN1C(=O)c2ccccc2C1=O)C1CCCCC1 | > 256
> 256 | > 256 | > 256 | > 256 | 2 (≈ 5.4 µM) | 8 (≈ 21.6 µM) | 4 (≈ 10.8 µM) | > 256 | 8 (≈ 21.6 µM) | > 256 | 16 (≈ 43.2 µM) | 32 (≈ 86.4 µM) | > 256 | CC1CCC/C1=N\N=C1/SCC(=O)N1CN1C(=O)c2ccccc2C1=O (stereo not given) | > 256
> 256 | > 256 | > 256 | > 256 | 16 (≈ 41.6 µM) | 16 (≈ 41.6 µM) | 32 (≈ 83.2 µM) | > 256 | 4 (≈ 10.4 µM) | > 256 | 4 (≈ 10.4 µM) | 16 (≈ 41.6 µM) | > 256 | O=C1c2ccccc2C(=O)N1CN1C(=O)CS/C1=N\N=C1CCCCCC1 | > 256
> 256 | > 256 | > 256 | > 256 | 256 (≈ 669 µM) | 256 (≈ 669 µM) | 128 (≈ 335 µM) | > 256 | 256 (≈ 669 µM) | > 256 | 256 (≈ 669 µM) | 16 (≈ 41.8 µM) | > 256 | C/C(=N\N=C1/SCC(=O)N1CN1C(=O)c2ccccc2C1=O)c1ccco1 | > 256
> 256 | > 256 | > 256 | > 256 | 16 (≈ 43.2 µM) | 32 (≈ 86.4 µM) | 8 (≈ 21.6 µM) | > 256 | 8 (≈ 21.6 µM) | > 256 | 8 (≈ 21.6 µM) | 16 (≈ 43.2 µM) | > 256 | O=C1c2ccccc2C(=O)N1CN1C(=O)CS/C1=N\N=C1CCCCC1 | > 256
> 256 | > 256 | > 256 | > 256 | 4 (≈ 10 µM) | 4 (≈ 10 µM) | 8 (≈ 20.1 µM) | > 256 | 4 (≈ 10 µM) | > 256 | 4 (≈ 10 µM) | 32 (≈ 80.3 µM) | > 256 | O=C1c2ccccc2C(=O)N1CN1C(=O)CS/C1=N\N=C1CCCCCCC1 | > 256
> 256 | > 256 | > 256 | > 256 | 4 (≈ 10.9 µM) | 2 (≈ 5.43 µM) | 8 (≈ 21.7 µM) | > 256 | 2 (≈ 5.43 µM) | > 256 | 2 (≈ 5.43 µM) | 8 (≈ 21.7 µM) | > 256 | O=C1c2ccccc2C(=O)N1CN1C(=O)CS/C1=N\N=C\c1ccco1 | > 256
> 256 | > 256 | > 256 | > 256 | 8 (≈ 20.8 µM) | 4 (≈ 10.4 µM) | 8 (≈ 20.8 µM) | > 256 | 8 (≈ 20.8 µM) | > 256 | 2 (≈ 5.2 µM) | 32 (≈ 83.2 µM) | > 256 | CC1CCC(=N/N=C2\SCC(=O)N2CN2C(=O)c3ccccc3C2=O)CC1 (stereo not given) | > 256
> 256 | > 256 | > 256 | > 256 | 16 (≈ 41.6 µM) | 2 (≈ 5.2 µM) | 2 (≈ 5.2 µM) | > 256 | 16 (≈ 41.6 µM) | > 256 | 4 (≈ 10.4 µM) | 8 (≈ 20.8 µM) | > 256 | CC1CCCC/C1=N\N=C1/SCC(=O)N1CN1C(=O)c2ccccc2C1=O (stereo not given) | > 256
> 256 | > 256 | > 256 | > 256 | 16 (≈ 43.2 µM) | 16 (≈ 43.2 µM) | 8 (≈ 21.6 µM) | > 256 | 8 (≈ 21.6 µM) | > 256 | 2 (≈ 5.4 µM) | 32 (≈ 86.4 µM) | > 256 | CC1CC/C(=N\N=C2/SCC(=O)N2CN2C(=O)c3ccccc3C2=O)C1 (stereo not given) | > 256
